These results are taken from ChEMBL document CHEMBL5321286, “Antiviral Evaluation of Dispirotripiperazines against Hepatitis B Virus” (J Med Chem, 2023).

Active and inactive are the calls of the source. The calls are words filed in the database; no cut-off is given here. Where only a bound is given, the exact number is not on record here.

Data set [1] has as its system Hepatitis B virus. Briefly: Antiviral activity against Hepatitis B virus infected in human HepDES19 cells assessed as reduction in capsid accumulation by measuring intracellular HBV nucleocapsid level after 5 days by agarose gel electrophoresis-based assay. The note with it: time 5.0 day. The format is functional, organism-based. An outline of the steps:
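HepDES19 cells replicating HBV were treated for 5 days. They were lysed in 10mM Tris pH 7.4, 1% Tween 20 and 150mM NaCl with protease inhibitors. Lysates were digested with micrococcal nuclease plus 10mM CaCl2 (final), normalised for protein by Bradford, and run on native agarose gels. Gels were capillary-blotted to nitrocellulose and probed with anti-HBcAg and an AP-conjugated secondary with BCIP/NBT. Bands were quantified by densitometry.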

Data set [2] relates to Hepatitis B virus. Briefly: Antiviral activity against Hepatitis B virus infected in human HepDES19 cells assessed as reduction in viral DNA replication measured after 3 days by q-PCR assay. The format is functional, organism-based. An outline of the steps: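 HepDES19, a HepG2 derivative with a tetracycline-repressible HBV cassette, was induced to replicate HBV by tetracycline withdrawal. Cells were exposed to compound for 3 days. Replication was measured by strand-preferential qPCR.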

The nature of data set [3]: Cytotoxicity against human HepDES19 cells assessed as reduction in cell viability incubated for 72 hrs by MTS assay. The format is toxicity, cell-based. The following applies: for CC50 at 72 h: HepDES19 cells. An outline of the steps: (§1)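 HepDES19 (HepG2-derived, tetracycline-repressible HBV cassette) cells were induced to replicate HBV by tetracycline withdrawal and exposed to compound for 3 days. Replication was read by strand-preferential qPCR; cytotoxicity by MTS assay.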
In general terms: Tetrazolium dyes change colour on reduction, which living cells bring about.

Data set [4] in a line: Selectivity index, ratio of CC50 for cytotoxicity against human HepDES19 cells to EC50 for antiviral activity against Hepatitis B virus infected in human HepDES19 cells. The format is toxicity, cell-based. The following applies: for selectivity ratio: HepDES19 cells, read-out: Ratio CC50/EC50. The essentials:
as §1

The test system of data set [5] is Hepatitis B virus. Briefly: Antiviral activity against Hepatitis B virus ayw1 infected in human HepG2 2.2.15 cells assessed as reduction in viral DNA replication preincubated for 3 days followed by media replacement and measured after 6 days by q-PCR assay. The format is functional, organism-based. The following applies: ayw1, HepG2 2.2.15. The essentials: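 HepG2 2.2.15 cells at 1.5 × 10^4 cells/well in DMEM with 2% FBS and 380 μg/mL G418, treated after 16-24 h at several concentrations in triplicate. Compound medium renewed on day 3. Supernatant taken on day 6, pronase-treated, and extracellular HBV DNA measured by TaqMan qPCR against a purified HBV DNA standard curve. EC50 and EC90 taken from the DNA reduction. Lamivudine served as positive control and medium alone as virus control.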

A short description of data set [6]: Cytotoxicity against human HepG2 2.2.15 cells assessed as reduction in cell viability by MTS assay. The format is toxicity, cell-based. The essentials:
(§2)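 HepG2 2.2.15 cells seeded at 1.5 × 10^4 cells/well in DMEM with 2% FBS, 380 μg/mL G418 and glutamine, using interior wells only. After 16-24 h, the medium was replaced with serial compound dilutions in triplicate, refreshed at day 3. At day 6, pronase-treated supernatant HBV DNA was measured by TaqMan qPCR against a standard curve (EC50/EC90). MTS viability on the same plate gave CC50; SI = CC50/EC.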

Data set [7] is described as follows: Selectivity index, ratio of CC50 for cytotoxicity against human HepG2 2.2.15 cells to EC50 for antiviral activity against Hepatitis B virus ayw1 infected in human HepG2 2.2.15 cells. The format is toxicity, cell-based. The following applies: read-out: Ratio CC50/EC50. The essentials: as §2
The nature of data set [8]: Selectivity index, ratio of CC50 for cytotoxicity against human HepG2 2.2.15 cells to EC90 for antiviral activity against Hepatitis B virus ayw1 infected in human HepG2 2.2.15 cells. The format is toxicity, cell-based. The essentials: as §2
The subject of data set [9] is Hepatitis B virus. Briefly: Antiviral activity against Hepatitis B virus ayw1 infected in human HepG2 2.2.15 cells assessed as reduction in viral DNA replication preincubated for 3 days followed by media replacement and measured 6 days after first dose by q-PCR assay. The note with it: ayw1, HepG2 2.2.15, 144 h.
[10] abbreviates: Hepatitis B virus, HepDES19, 72 h.

For `Clc1nc(N2CCC[N+]3(CC2)CC[N+]2(CCCNCC2)CC3)nc(N2CCC[N+]3(CC2)CC[N+]2(CCCNCC2)CC3)n1` (configuration not stated), in data set [1], the result was Active.

On to `Clc1nc(N2CCC[N+]3(CC2)CC[N+]2(CCCNCC2)CC3)nc(N2CCC[N+]3(CC2)CC[N+]2(CCCNCC2)CC3)n1.[Br-].[Br-].[Br-].[Br-]` (configuration not stated), for which, in [2] (hepdes19), the EC50 was found to be 7.5 µM. The 50% cytotoxic concentration (CC50) at 72 h in [3] came out at 99 µM. For the same molecule, the “Ratio CC50/EC50” value in [4] is 13.

In the case of `O=Cc1c(N2CC[N+]3(CC2)CC[N+]2(CCNCC2)CC3)nc(-c2ccccc2)nc1N1CC[N+]2(CC1)CC[N+]1(CCNCC1)CC2`, the EC50 stood at 2.1 µM in [2] (setting [10]) and 2.13 µM in data set [5]. Besides, the CC50 at 72 h in data set [3] was 86 µM. Besides, the selectivity ratio was 41 in data set [4], above 47 in data set [7] and above 4 in [8]. In addition, the CC50 in [6] is above 100 µM. Also, in [9], the EC90 turned out to be 26.5 µM.

As for `Cc1nc(N2CC[N+]3(CC2)CC[N+]2(CCNCC2)CC3)c(N)c(N2CC[N+]3(CC2)CC[N+]2(CCNCC2)CC3)n1`, the EC50 in [2] (setting [10]) amounted to 0.7 µM; in data set [5], 1.86 µM. Besides, the half-maximal cytotoxic concentration (CC50) at 72 h in [3] is 100 µM. Also, the selectivity ratio is 143 in data set [4], above 54 in data set [7] and above 6 in data set [8]. The CC50 in data set [6] is above 100 µM. Also, in data set [9], the EC90 is 15.7 µM.

As to `O=[N+]([O-])c1c(N2CCC[N+]3(CC2)CC[N+]2(CCCNCC2)CC3)ncnc1N1CCC[N+]2(CC1)CC[N+]1(CCCNCC1)CC2` (configuration not stated), the EC50 in data set [2] (setting [10]) stood at 9 µM. In addition, in data set [3], the CC50 at 72 h stood at 100 µM. For the same molecule, in data set [4], the selectivity ratio stood at 11.

`Nc1c(N2CC[N+]3(CCC[N+]4(CCNCC4)CC3)CC2)ncnc1N1CC[N+]2(CCC[N+]3(CCNCC3)CC2)CC1`: the EC50 in [2] (setting [10]) and in data set [5] was 22 µM throughout. For the same molecule, in data set [3], the CC50 at 72 h was 100 µM. Also, the results for the selectivity ratio in [4], in data set [7] and in [8] were 4.5, above 5 and above 1, respectively. Further, the CC50 in data set [6] is above 100 µM. The 90% effect concentration (EC90) in data set [9] was found to be 78.1 µM.

For `Nc1c(N2CCC[N+]3(CC2)CC[N+]2(CCCNCC2)CC3)ncnc1N1CCC[N+]2(CC1)CC[N+]1(CCCNCC1)CC2` (configuration not stated), the EC50 in [2] (setting [10]) was found to be 40 µM. For the same molecule, in data set [3], the CC50 at 72 h is 100 µM. Besides, the selectivity ratio in data set [4] came out at 2.5.

As to `O=[N+]([O-])c1c(N2CC[N+]3(CCC[N+]4(CCNCC4)CC3)CC2)ncnc1N1CC[N+]2(CCC[N+]3(CCNCC3)CC2)CC1`, in [2] (setting [10]), the half-maximal effective concentration (EC50) was 9 µM. For the same molecule, in data set [3], the CC50 at 72 h came out at 100 µM. Besides, the selectivity ratio in data set [4] turned out to be 11.

As to `O=Cc1c(O)nc(N2CC[N+]3(CCC[N+]4(CCNCC4)CC3)CC2)nc1N1CC[N+]2(CCC[N+]3(CCNCC3)CC2)CC1`, the EC50 in [2] (setting [10]) came out at 1 µM. Besides, the CC50 at 72 h in [3] amounted to 100 µM. The selectivity ratio in data set [4] came to 100.

As to `O=Cc1c(N2CCC[N+]3(CC2)CC[N+]2(CCCNCC2)CC3)ncnc1N1CCC[N+]2(CC1)CC[N+]1(CCCNCC1)CC2` (configuration not stated), the 50% effective concentration (EC50) in [2] (setting [10]) is above 100 µM. The 50% cytotoxic concentration (CC50) at 72 h in data set [3] was determined as 100 µM. The selectivity ratio in [4] is below 1.

As to `Cl.Cl.Clc1nc(N2CCC[N+]3(CC2)CC[N+]2(CCCNCC2)CC3)nc(N2CCC[N+]3(CC2)CC[N+]2(CCCNCC2)CC3)n1.[Br-].[Br-].[Br-].[Br-]` (configuration not stated), the concentration for a half-maximal effect (EC50) in data set [2] (hepdes19) is above 100 µM. The CC50 in data set [3] (hepdes19, 72 h, 72 h) amounted to 67 µM. The “Ratio CC50/EC50” value in data set [4] worked out at 0.67.

On to `O=Cc1c(N2CC[N+]3(CCC[N+]4(CCNCC4)CC3)CC2)ncnc1N1CC[N+]2(CCC[N+]3(CCNCC3)CC2)CC1`, for which, in [2] (setting [10]), the EC50 was above 100 µM. Moreover, in data set [3], the CC50 at 72 h is 100 µM. Moreover, the selectivity ratio in [4] was below 1.

For the molecule `Cc1nc(N2CCC[N+]3(CC2)CC[N+]2(CCCNCC2)CC3)c([N+](=O)[O-])c(N2CCC[N+]3(CC2)CC[N+]2(CCCNCC2)CC3)n1` (configuration not stated), the EC50 in data set [2] (setting [10]) stood at 5.3 µM. The CC50 at 72 h in data set [3] is 100 µM. The selectivity ratio in [4] turned out to be 19.

For `O=Cc1c(N2CCC[N+]3(CC2)CC[N+]2(CCCNCC2)CC3)nc(-c2ccccc2)nc1N1CCC[N+]2(CC1)CC[N+]1(CCCNCC1)CC2` (configuration not stated), the EC50 in data set [2] (setting [10]) stood at 11 µM. In addition, the CC50 at 72 h in data set [3] is 92 µM. Further, the selectivity ratio in data set [4] came out at 8.4.

For the molecule `Cc1nc(N2CC[N+]3(CCC[N+]4(CCNCC4)CC3)CC2)c([N+](=O)[O-])c(N2CC[N+]3(CCC[N+]4(CCNCC4)CC3)CC2)n1`, the result in [1] was Active. The 50% effective concentration (EC50) in data set [2] (setting [10]) is 6.5 µM; in data set [5], 6.53 µM. Also, in [3], the CC50 at 72 h turned out to be 100 µM. The selectivity ratio was 15 in [4], above 15 in data set [7] and above 2 in [8]. In addition, the CC50 in data set [6] is above 100 µM. Also, the EC90 in data set [9] worked out at 58.1 µM.

For the molecule `Nc1ccn([C@@H]2CS[C@H](CO)O2)c(=O)n1` [LAMIVUDINE], the EC50 in [5] was determined as 0.018 µM. In [6], the CC50 was above 2 µM. The results for the selectivity ratio in data set [7] and in data set [8] were above 113 and above 4, respectively. In addition, the EC90 in data set [9] turned out to be 0.541 µM.

Take `O=Cc1c(N2CC[N+]3(CCC[N+]4(CCNCC4)CC3)CC2)nc(-c2ccccc2)nc1N1CC[N+]2(CCC[N+]3(CCNCC3)CC2)CC1`: the EC50 in [2] (setting [10]) turned out to be 48 µM. Also, in data set [3], the CC50 at 72 h came out at 88 µM. Besides, the selectivity ratio in data set [4] worked out at 1.8.

Broadly, the EC50 is the concentration giving half of the maximal effect. The CC50 is the concentration that lowers cell viability or growth by half. Broadly, the EC90 is the point of the concentration-response curve where the effect stands at 90%.
